The record followed here is ChEMBL document CHEMBL4513216, “Probing the Open Global Health Chemical Diversity Library for Multistage-Active Starting Points for Next-Generation Antimalarials” (ACS Infect Dis, 2020).

The nature of this series: Toxicity liver stage against HepG2, at 10uM. The series is classed as cell-based. Set-up: test concentration 10 uM, cell line HepG2-A16-CD81EGFP. Conditions: human, HepG2-A16-CD81EGFP cells; read-out: INHIBITION
The essentials:
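Uninfected HepG2-A16-CD81EGFP cells, 3 × 10^3 per well, 1536-well, plated on prespotted compound at 10 μM final, parasite-free screening media added to match infected plates; puromycin 10 μM positive, DMSO 0.5% negative; run in parallel with 48 h PbLuc assay at 37 °C, 5% CO2; viability by CellTiter-Glo luminescence, normalized to controls.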
Turning to `COc1ccc(F)cc1C(=O)C1CCCN(Cc2cnc(C)s2)C1` (stereo not given), the cytotoxicity at 10 µM is 6.26%.

Consider `O=C(c1ccc2c(c1)OCO2)N1CCN2C(=O)NC[C@H]2C1`, for which the cytotoxicity at 10 µM stood at 2.02%.

In the case of `CC(C)COC(=O)N1CC(=O)N(Cc2ccco2)CC(O)C1` (stereo not given), the cytotoxicity at 10 µM was -1.7%.

With `CCN1CC(O)CN(C(=O)c2ccc(SC)cc2)CC1=O` (stereo not given), the cytotoxicity at 10 µM came to 6.88%.

For the compound `CC(C)C[C@H](NC(=O)Nc1ccc(F)c(Cl)c1)C(=O)O`, the cytotoxicity at 10 µM is -43%.

As for `N#Cc1nc(COc2ccc3c(c2)OCO3)oc1NC1CC1`, the cytotoxicity at 10 µM was -43%.

Take `CCO[C@@H]1CC[C@H]2[C@H]1OCCN2C(=O)c1ccc(C)o1`: the cytotoxicity at 10 µM is -149%.

Consider `Cc1cc2nc(SCC(=O)N3CCOCC3)n(C(C)C)c(=O)c2[nH]1`, for which the cytotoxicity at 10 µM came to 11%.

Consider `COc1cccc(C(=O)Oc2cc(=O)n3cccc(C)c3n2)c1`, for which the cytotoxicity at 10 µM turned out to be 6.36%.

Take `O=c1[nH]nc2c(N3CCCCCC3)nccn12`: the cytotoxicity at 10 µM was 10.5%.

With `Cn1cc2c(n1)C(CNC(=O)Cc1ccsc1)OCC2` (stereo not given), the cytotoxicity at 10 µM is 0.175%.

On to `O=C(NCCCN1CCOCC1)c1ccn(COc2ccc(Br)cc2)n1`, for which the cytotoxicity at 10 µM was 5.39%.

For the compound `Cc1cc(N2CCC(Cc3ccccc3)CC2)ncn1`, the cytotoxicity at 10 µM came out at 3.51%.

On to `Cc1cc(C(F)(F)F)nn1C(C)C(=O)Nc1ccc(Cl)cn1` (stereo not given), for which the cytotoxicity at 10 µM came to 11.6%.

As for `CC(C)(C)NC(=O)CCn1ncc2c(Cl)cccc21`, the cytotoxicity at 10 µM is 7.25%.

Take `CN1CCCCC[C@@H]2[C@@H]1[C@H](c1ccccc1)CN2C(=O)c1cccnc1`: the cytotoxicity at 10 µM is -24.4%.

`CN1CCCC[C@@H]2[C@H]1[C@@H](c1ccccc1)CCN2C(=O)c1cccnc1`: the cytotoxicity at 10 µM is -21.2%.

With `Cc1cc(C)nc(Nc2cccc(C3CCCN(CC4CC4)C3)n2)n1` (stereo not given), the cytotoxicity at 10 µM is -11.3%.

Regarding `COCC(=O)N1CCc2nc(-c3cnccn3)nc(O)c2C1`, the cytotoxicity at 10 µM turned out to be 27.7%.

Regarding `CS(=O)(=O)N1CCC(C(=O)NC(Cc2ccsc2)c2cccnc2)CC1` (stereo not given), the cytotoxicity at 10 µM was -12.5%.

Turning to `O=C(N[C@@H]1CN(Cc2cccc(F)c2)C[C@H]1O)c1cscn1`, the cytotoxicity at 10 µM is -4.66%.

`CC(=O)N1CC(Cc2nccc3ccn(C)c23)C1`: the cytotoxicity at 10 µM is 0.668%.

Turning to `COc1ccccc1C(=O)N1CC(Cc2nccc3ccn(C)c23)C1`, the cytotoxicity at 10 µM is -0.619%.

On to `O=C(NC1CC1)C1CCc2nnc(-c3cccnc3)n21` (stereo not given), for which the cytotoxicity at 10 µM amounted to 8.96%.

As for `Cn1nc(C2CCNC2)c2c(C(=O)NCC(F)(F)F)cc(C3CC3)nc21` (stereo not given), the cytotoxicity at 10 µM turned out to be 8.41%.

As to `COc1ccc(NC(=O)Cc2c(C)nn(C)c2C)cc1F`, the cytotoxicity at 10 µM amounted to 10.1%.

Consider `COC(=O)CCNC(=O)c1c[nH]cc1-c1ccccc1OC`, for which the cytotoxicity at 10 µM is 6.17%.

As to `Cc1csc(C2(NC(=O)NCCN3CCOCC3)CCC2)n1`, the cytotoxicity at 10 µM is -0.746%.

For `CCCNC(=O)CN1CCCC1c1nc(Cc2ccc(F)cc2)no1` (stereo not given), the cytotoxicity at 10 µM was 4.8%.

For `CCN(CC)CC1CCN(Cc2ncc(C(C)(C)C)o2)CC1`, the cytotoxicity at 10 µM is -7.22%.

Regarding `CC(C)(C)NC(=O)c1cccc(CN2CCS(=O)(=O)CC2)c1`, the cytotoxicity at 10 µM amounted to 4.5%.

As to `Cc1ccc(C(CNCc2nccn2C)N2CCOCC2)s1` (stereo not given), the cytotoxicity at 10 µM was -1.76%.

Consider `Cc1ccoc1CNCc1nnc2n1CCCC2C(F)(F)F` (stereo not given), for which the cytotoxicity at 10 µM worked out at 13.9%.

`O=C(NS(=O)(=O)c1ccccc1C(F)(F)F)c1cccc2c1OCCO2`: the cytotoxicity at 10 µM is 5.56%.

Turning to `Cc1nnc(NC(=O)c2cc(S(=O)(=O)N3CCSCC3)c[nH]2)s1`, the cytotoxicity at 10 µM was -7.01%.

Take `CC(C)c1nc(CC(=O)N(C)Cc2ccc3c(c2)OCO3)cs1`: the cytotoxicity at 10 µM is -13.5%.

On to `COc1ccc(CNC(=O)NCc2ccc(C)cc2)cn1`, for which the cytotoxicity at 10 µM was -5.63%.

Consider `CSCC(=O)N(C)Cc1ccc(N(C)C)cc1`, for which the cytotoxicity at 10 µM was 8.63%.

Regarding `COc1cccc(CCNC(=O)CCS(=O)(=O)C2CCCC2)c1`, the cytotoxicity at 10 µM turned out to be 2.2%.

As for `CCn1c(=O)n(Cc2nc(C3CC3)no2)c2ccccc21`, the cytotoxicity at 10 µM is -43.2%.

In the case of `CCOc1cccc(CNC(C)c2ccc(-n3ccnc3)cc2)c1O` (stereo not given), the cytotoxicity at 10 µM was -38.3%.

In the case of `Cc1ccc(CNC(=O)Cn2c(=O)c3cccnc3n2C)cc1F`, the cytotoxicity at 10 µM is -2.83%.

Take `CCC(Nc1nnnn1-c1ccccc1)C(=O)NCc1cccs1` (stereo not given): the cytotoxicity at 10 µM was -1.12%.

In the case of `O=C1OCCN1CCCN1CCCC1c1ccc(O)cc1` (stereo not given), the cytotoxicity at 10 µM is -6.3%.

In the case of `Cc1cnn(CCNCc2nc(-c3ccsc3)oc2C)c1`, the cytotoxicity at 10 µM is -3.55%.

On to `Cc1nc(C)n(Cc2cccc(NC(=O)NC(C)(CO)C3CC3)c2)n1` (stereo not given), for which the cytotoxicity at 10 µM was 14.3%.

Regarding `Cc1cnc(CN2CCN(c3ccnc(-c4ccccc4)n3)CC2)cn1`, the cytotoxicity at 10 µM came out at 3.61%.

Consider `Cc1nnc(NC(=O)CN2CCCC(c3ccn[nH]3)C2)s1` (stereo not given), for which the cytotoxicity at 10 µM is -37.6%.

For the compound `CCOc1ccc(C(C)NC(=O)N2CCC(C(N)=O)CC2)cc1OC` (stereo not given), the cytotoxicity at 10 µM was -4.56%.

In the case of `Clc1ccc(OCCN2CCN(CCn3cncn3)CC2)cc1`, the cytotoxicity at 10 µM was -17.4%.

Turning to `COc1ncccc1CN1C[C@@H]2CN(c3ncccn3)C[C@@H]2C1`, the cytotoxicity at 10 µM was -5.11%.

As for `CC(C)n1c2ccccc2c2c1cc(C(=O)N(C)C)n2C(=O)N(C)C`, the cytotoxicity at 10 µM was -95%.

`CO[C@@H]1CC[C@H]2[C@H]1OCCN2C(=O)COc1ccc(C)cc1`: the cytotoxicity at 10 µM was -99%.

Consider `CCC1=N[C@@]2(CC[C@@H]3CN(C(=O)NCC4CCCCC4)C[C@@H]32)C(=O)N1`, for which the cytotoxicity at 10 µM was -70.2%.

As for `COCCN(Cc1ccccc1Cl)c1nc(CCN)nc2ccccc12`, the cytotoxicity at 10 µM is 12.9%.

With `Cc1cc(C2CCCCN2C(=O)CN2C(=O)OC(C)(C)C2=O)no1` (stereo not given), the cytotoxicity at 10 µM was 3.35%.

As to `Cc1cc(CC(C)Nc2nc(-c3cccnc3)nc3c2CNC3)[nH]n1` (stereo not given), the cytotoxicity at 10 µM was 3.28%.

Regarding `Cc1cc(C(=O)N2C[C@H](CO)C[C@H](CN3CCOCC3)C2)cnc1C`, the cytotoxicity at 10 µM worked out at 3.98%.

For `CC1(Cc2ccc3c(c2)OCO3)CCCN(S(=O)(=O)N2CCOCC2)C1` (stereo not given), the cytotoxicity at 10 µM was -5.39%.

Take `CCNC(=O)[C@@H]1C[C@H](N)CN1Cc1ccc(-c2ccccc2C#N)o1`: the cytotoxicity at 10 µM is -38.2%.

Consider `CCCc1nnc(N2CCC3(CCC(=O)N(C)C3)CC2)o1`, for which the cytotoxicity at 10 µM was 3.96%.

As for `Cc1cccc(CN2CCN(c3ncnc4[nH]cnc34)CC2CCO)n1` (stereo not given), the cytotoxicity at 10 µM was -3.09%.

Regarding `Cc1cc(C(=O)N2C[C@H](C(C)C)[C@@H](N(C)C)C2)cs1`, the cytotoxicity at 10 µM was -0.421%.

In the case of `CCCc1cc(C(=O)N2CCC3(CCCN(CCO)C3=O)C2)cs1` (stereo not given), the cytotoxicity at 10 µM is -144%.

On to `Cc1nc(C(F)(F)F)nc(N2CCC3(CC2)CC(C(=O)O)N(C)C3)c1C` (stereo not given), for which the cytotoxicity at 10 µM was -4.14%.

Consider `Cc1ocnc1C(=O)N1CCC2(CC1)c1nc[nH]c1CCN2CC(C)C`, for which the cytotoxicity at 10 µM is -11.4%.

For `CN1CC[C@H]2CN(C(=O)COCc3nc4cc(F)ccc4[nH]3)C[C@H]21`, the cytotoxicity at 10 µM worked out at 2.77%.

Take `CC1(C)CN(C(=O)CC2CCC2)C[C@]1(C)O`: the cytotoxicity at 10 µM is -9.15%.

`Cc1ccsc1CN1CCCC(CNC(=O)c2ccc(N)nc2)C1` (stereo not given): the cytotoxicity at 10 µM was -2.25%.

As for `Cc1ccc(-c2cn[nH]c2C2CCCN(c3nccc(N)n3)C2)cc1` (stereo not given), the cytotoxicity at 10 µM is 15.6%.

Consider `Cc1cc(C)n(NC(=O)c2ccccc2F)c(=O)c1`, for which the cytotoxicity at 10 µM is -13.2%.

Consider `CCN(CC)C1COc2c(cc(Br)c(C)c2C)C1=O` (stereo not given), for which the cytotoxicity at 10 µM amounted to 0.331%.

As for `Cc1cccc(OCC(O)CN2CCC(Cn3cccn3)CC2)c1` (stereo not given), the cytotoxicity at 10 µM is -1.43%.

For the compound `Cc1ccc(CN2CCCN(Cc3cscn3)CC2)cc1`, the cytotoxicity at 10 µM was -8.47%.

Regarding `N#Cc1ccc(OCC(=O)N2CCCC(n3cccn3)C2)cc1` (stereo not given), the cytotoxicity at 10 µM was -2.83%.

On to `Cc1cnn(CC2CCCCN2C(=O)c2cccc3c2OCO3)c1` (stereo not given), for which the cytotoxicity at 10 µM is -4.89%.

For the compound `CN(Cc1ccsc1)C(=O)Nc1cccnc1N1CCCC1`, the cytotoxicity at 10 µM is -4.37%.

Turning to `CN(Cc1ccc2c(c1)OCCO2)C(=O)NCCc1cnn(C)c1`, the cytotoxicity at 10 µM is -9.12%.

In the case of `Cn1cnc(S(=O)(=O)NCCCN2CCOCC2)c1Cl`, the cytotoxicity at 10 µM is -11.2%.

Consider `O=C(CN1CCC(N2CCNC2=O)CC1)NCC(F)(F)F`, for which the cytotoxicity at 10 µM is -3.35%.

`O=S(=O)(CCCN1CCCC1Cn1cncn1)c1ccccc1` (stereo not given): the cytotoxicity at 10 µM was -7.64%.

For `c1ccc(C(OCCNC2CCc3ncnn3C2)c2ccccc2)cc1` (stereo not given), the cytotoxicity at 10 µM is -18.4%.

Turning to `CCN(CC)C(=O)c1cc(C2CCCN2C)ccn1` (stereo not given), the cytotoxicity at 10 µM is -3.24%.

For `Cc1noc(C)c1CN1CC[C@H]2[C@H]1CCN2CC1CCOCC1`, the cytotoxicity at 10 µM is 2%.

Take `O=S(=O)(C1CC1)N1CC[C@@H](OCC2CC2)[C@@H]1Cc1ccncc1`: the cytotoxicity at 10 µM came out at 10.9%.

In the case of `CC(C)N1[C@H](Cn2cncn2)C[C@@H]2CN(Cc3ccsc3)CC[C@@H]21`, the cytotoxicity at 10 µM is -117%.

Regarding `COc1ncccc1CN1C[C@@H]2OCCN(CCN(C)C)[C@@H]2C1`, the cytotoxicity at 10 µM was 11.8%.

Consider `Cn1ncc2c1C(COCC1CC1)N(C(=O)c1ccncn1)CC2` (stereo not given), for which the cytotoxicity at 10 µM is -132%.

For `COc1ccccc1CNC(Cc1cccs1)c1nc(C)cs1` (stereo not given), the cytotoxicity at 10 µM was -6.12%.

`O=C(c1ccncc1)N1C[C@@H]2CCN(c3cccnc3)C[C@@H]2C1`: the cytotoxicity at 10 µM was -71.5%.

As to `CN1CCN(Cc2cccc(C#N)c2)Cc2cccnc21`, the cytotoxicity at 10 µM is -83.2%.

Regarding `Cc1noc(C)c1CN1CCN(CC2CC2)c2ncccc2C1`, the cytotoxicity at 10 µM turned out to be 5.56%.

Turning to `COc1ccc(CN2CCc3ncnc(C4CC4)c3CC2)cc1`, the cytotoxicity at 10 µM was -148%.

`CC1CCC(C(=O)N2CCC(n3cc(C4(O)CCCC4)nn3)CC2)CC1` (stereo not given): the cytotoxicity at 10 µM is 9.08%.

Take `CC1=C(C#N)C(=O)NC(=O)/C1=C\c1c(C)[nH]n(-c2ccc(C)cc2)c1=O`: the cytotoxicity at 10 µM amounted to 1.91%.
